# Measured values taken from ChEMBL document CHEMBL1129299, “Synthesis and antitumor evaluation of a highly potent cytotoxic DNA cross-linking polyamine analogue, 1,12-diaziridinyl-4,9-diazadodecane” (1996).
# How the values were obtained:
# [1] = test system: Mus musculus; experiment: Net log cell kill is an estimate of the number of cells that are killed by the compound was calculated at dose of 2.7 mg/kg on days 1; format: functional
# How it was run: (§1)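 Net log cell kill in female CD2F1 mice given ip L1210 (1 × 10^5 cells, day 0) and iv tail-vein drug from day 1. It was calculated from treated-minus-control median day of death, less treatment duration, relative to tumor doubling time. Doubling time came from median days of death in titration groups of 10 mice implanted with 1 × 10^4 to 1 × 10^6 cells.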
# [2] = test system: Mus musculus; experiment: Net log cell kill is an estimate of the number of cells that are killed by the compound was calculated at dose of 1.8 mg/kg on days 1; format: functional; how it was run: as §1
# [3] = test system: Mus musculus; experiment: Net log cell kill is an estimate of the number of cells that are killed by the compound was calculated at dose of 1.8 mg/kg on days 1,2; format: functional; how it was run: as §1
# [4] = test system: Mus musculus; experiment: Net log cell kill is an estimate of the number of cells that are killed by the compound was calculated at dose of 1.8 mg/kg on days 1,5,9; format: functional; how it was run: as §1
# [5] = test system: Mus musculus; experiment: In vivo antitumor studies were carried out on mice bearing L1210 murine leukemia cells, by administering intravenously the compound dose of 4.0 mg/kg on days 1; format: functional; settings: route intravenous
# How it was run: (§2)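 Female CD2F1 mice (12-week-old, five per group) given 1 × 10^5 L1210 ascites cells ip on day 0; cells were first passaged ip in DBA/2 mice. From day 1, freshly made drug in 25 mM sodium phosphate pH 7.4 was given iv by tail vein at 0.01 mL/g. Mean survival days were compared with untreated mice by ANOVA and Newman-Keuls.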
# [6] = test system: Mus musculus; experiment: Percent increase in life span was calculated by administering intravenously the compound dose of 1.8 mg/kg on days 1,5 and 9.; format: functional; settings: route intravenous
# How it was run: (§3)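 CD2F1 female mice bore ip L1210 (1 × 10^5 cells/mouse, day 0). Tail-vein iv dosing in 25 mM phosphate buffer pH 7.4 began on day 1. Percent increase in life span was calculated as (T − C)/C × 100, with T and C the median days of death for the treated and untreated groups.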
# [7] = test system: Mus musculus; experiment: Percent increase in life span was calculated by administering intravenously the compound dose of 1.8 mg/kg on days 1,8; format: functional; settings: route intravenous; how it was run: as §3
# [8] = test system: Mus musculus; experiment: Percent increase in life span was calculated by administering intravenously the compound dose of 2.7 mg/kg on days 1; format: functional; settings: route intravenous; how it was run: as §3
# [9] = test system: Mus musculus; experiment: Percent increase in life span was calculated by administering intravenously the compound dose of 2.7 mg/kg on days 1,2; format: functional; settings: route intravenous; how it was run: as §3
# [10] = test system: Mus musculus; experiment: Percent increase in life span was calculated by administering intravenously the compound dose of 2.7 mg/kg on days 1,5 and 9.; format: functional; settings: route intravenous; how it was run: as §3
# [11] = test system: Mus musculus; experiment: Percent increase in life span was calculated by administering intravenously the compound dose of 2.7 mg/kg on days 1,8; format: functional; settings: route intravenous; how it was run: as §3
# [12] = test system: Mus musculus; experiment: Percent increase in life span was calculated by administering intravenously the compound dose of 4.0 mg/kg on days 1; format: functional; settings: route intravenous; how it was run: as §3
# [13] = test system: Mus musculus; experiment: Percent increase in life span was calculated by administering intravenously the compound dose of 4.0 mg/kg on days 1,5 and 9.; format: functional; settings: route intravenous; how it was run: as §3
# [14] = test system: Mus musculus; experiment: Percent increase in life span was calculated by administering intravenously the compound dose of 4.0 mg/kg on days 1,8; format: functional; settings: route intravenous; how it was run: as §3
# [15] = test system: Mus musculus; experiment: Percent increase in life span was calculated by administering intravenously the compound dose of 1.8 mg/kg on days 1; format: functional; settings: route intravenous; how it was run: as §3
# [16] = test system: Mus musculus; experiment: Percent increase in life span was calculated by administering intravenously the compound dose of 1.8 mg/kg on days 1,2; format: functional; settings: route intravenous; how it was run: as §3
# [17] = test system: Mus musculus; experiment: Net log cell kill is an estimate of the number of cells that are killed by the compound was calculated at dose of 2.7 mg/kg on days 1,2; format: functional; how it was run: as §1
# [18] = test system: Mus musculus; experiment: Net log cell kill is an estimate of the number of cells that are killed by the compound was calculated at dose of 2.7 mg/kg on days 1,5,9; format: functional; how it was run: as §1
# [19] = test system: Mus musculus; experiment: Net log cell kill is an estimate of the number of cells that are killed by the compound was calculated at dose of 2.7 mg/kg on days 1,8; format: functional; how it was run: as §1
# [20] = test system: Mus musculus; experiment: Net log cell kill is an estimate of the number of cells that are killed by the compound was calculated at dose of 4.0 mg/kg on days 1; format: functional; how it was run: as §1
# [21] = test system: Mus musculus; experiment: Net log cell kill is an estimate of the number of cells that are killed by the compound was calculated at dose of 4.0 mg/kg on days 1,8; format: functional; how it was run: as §1
# [22] = test system: Mus musculus; experiment: In vivo antitumor studies were carried out on mice bearing L1210 murine leukemia cells, by administering intravenously the compound dose of 1.8 mg/kg on days 1; format: functional; settings: route intravenous; how it was run: as §2
# [23] = test system: Mus musculus; experiment: In vivo antitumor studies were carried out on mice bearing L1210 murine leukemia cells, by administering intravenously the compound dose of 1.8 mg/kg on days 1,2; format: functional; settings: route intravenous; how it was run: as §2
# [24] = test system: Mus musculus; experiment: In vivo antitumor studies were carried out on mice bearing L1210 murine leukemia cells, by administering intravenously the compound dose of 1.8 mg/kg on days 1,5 and 9.; format: functional; settings: route intravenous; how it was run: as §2
# [25] = test system: Mus musculus; experiment: In vivo antitumor studies were carried out on mice bearing L1210 murine leukemia cells, by administering intravenously the compound dose of 1.8 mg/kg on days 1,8; format: functional; settings: route intravenous; how it was run: as §2
# [26] = test system: Mus musculus; experiment: In vivo antitumor studies were carried out on mice bearing L1210 murine leukemia cells, by administering intravenously the compound dose of 2.7 mg/kg on days 1; format: functional; settings: route intravenous; how it was run: as §2
# [27] = test system: Mus musculus; experiment: In vivo antitumor studies were carried out on mice bearing L1210 murine leukemia cells, by administering intravenously the compound dose of 2.7 mg/kg on days 1,2; format: functional; settings: route intravenous; how it was run: as §2
# [28] = test system: Mus musculus; experiment: In vivo antitumor studies were carried out on mice bearing L1210 murine leukemia cells, by administering intravenously the compound dose of 2.7 mg/kg on days 1,5 and 9.; format: functional; settings: route intravenous; how it was run: as §2
# [29] = test system: Mus musculus; experiment: In vivo antitumor studies were carried out on mice bearing L1210 murine leukemia cells, by administering intravenously the compound dose of 4.0 mg/kg on days 1,2; format: functional; settings: route intravenous; how it was run: as §2
# [30] = test system: Mus musculus; experiment: In vivo antitumor studies were carried out on mice bearing L1210 murine leukemia cells, by administering intravenously the compound dose of 4.0 mg/kg on days 1,5 and 9.; format: functional; settings: route intravenous; how it was run: as §2
# [31] = test system: Mus musculus; experiment: In vivo antitumor studies were carried out on mice bearing L1210 murine leukemia cells, by administering intravenously the compound dose of 4.0 mg/kg on days 1,8; format: functional; settings: route intravenous; how it was run: as §2
# [32] = test system: Mus musculus; experiment: In vivo antitumor studies were carried out on mice bearing L1210 murine leukemia cells, by administering intravenously the compound dose of 6.0 mg/kg on days 1; format: functional; settings: route intravenous; how it was run: as §2
# [33] = test system: Mus musculus; experiment: In vivo antitumor studies were carried out on mice bearing L1210 murine leukemia cells, by administering intravenously the compound dose of 2.7 mg/kg on days 1,8; format: functional; settings: route intravenous; how it was run: as §2
# [34] = test system: Mus musculus; experiment: Net log cell kill is an estimate of the number of cells that are killed by the compound was calculated at dose of 10 mg/kg on days 1,5,9; format: functional
# [35] = test system: Mus musculus; experiment: Percent increase in life span was calculated by administering intraperitoneally the compound dose of 10 mg/kg on days 1,5 and 9.; settings: ip
# [36] = test system: Mus musculus; experiment: In vivo antitumor studies were carried out on mice bearing L1210 murine leukemia cells, by administering intraperitoneally the compound dose of 10 mg/kg on days 1,5 and 9.; settings: route intraperitoneal
smiles,measurement,setting,value
C(CCNCCCN1CC1)CNCCCN1CC1,NLCK,[1],3
same,NLCK,[2],4
same,NLCK,[3],6
same,NLCK,[4],2
same,Life span,[5],11 days
same,ILS at 1.8 mg/kg,[6],143%
same,ILS at 1.8 mg/kg,[7],86%
same,ILS at 2.7 mg/kg,[8],42%
same,ILS at 2.7 mg/kg,[9],100%
same,ILS at 2.7 mg/kg,[10],171%
same,ILS at 2.7 mg/kg,[11],129%
same,ILS at 4 mg/kg,[12],57%
same,ILS at 4 mg/kg,[13],14%
same,ILS at 4 mg/kg,[14],157%
same,ILS at 1.8 mg/kg,[15],57%
same,ILS at 1.8 mg/kg,[16],100%
same,NLCK,[17],6
same,NLCK,[18],4
same,NLCK,[19],2
same,NLCK,[20],4
same,NLCK,[21],4
same,Mean survival,[22],10.8 days
same,Mean survival,[23],14.8 days
same,Mean survival,[24],17.4 days
same,Mean survival,[25],12.6 days
same,Mean survival,[26],10.4 days
same,Mean survival,[27],13.2 days
same,Mean survival,[28],18.8 days
same,Mean survival,[29],5.4 days
same,Mean survival,[30],11 days
same,Mean survival,[31],17.2 days
same,Mean survival,[32],6.8 days
same,Mean survival,[33],15.2 days
S=P(N1CC1)(N1CC1)N1CC1 [THIOTEPA],NLCK,[34],1
same,ILS at 10 mg/kg,[35],114%
same,Mean survival,[36],15.3 days
